Measured values taken from PMC3983694 (Journal of the American Chemical Society, 2013).
Where “and” joins values, the source holds several entries; their conditions need not be identical. Equal entries are not always repeated. Where two headings read alike, the source gives them in different places. Marks after values point to notes of the source that are not given here.

Assays:
[1] = cited from earlier work
[2] = Protonation constants by potentiometric or spectrophotometric titration; type: physicochemical; settings: aqueous solution, 25°C, 0.1 M KCl; concentration constants based on p[H]
Outline: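 The glass electrode was calibrated by titrating 5 mM HCl in 0.1 M KCl with standardized 0.1 M KOH (25°C, Gran's method); constants are on p[H], not activity. Ligand (1 or 5 mM, 0.1 M KCl, 25°C; basic sites pre-protonated with ≥1 equiv HCl where needed) was titrated stepwise with 0.1 M KOH and fitted by non-linear least squares. Values are from three independent titrations as standard deviation of the mean. Adding 0.11 gives mixed-mode constants.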

[3] = Cyclic voltammetry of the ligand-bound Cu; type: physicochemical; settings: pH 5.0, 10 mM PIPBS, 0.1 M KClO4, Cu(II/I) complex
Outline: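 Cyclic voltammetry was run under argon in 10 mM PIPBS pH 5 with 0.1 M KClO4 electrolyte. Half-wave potentials were referenced to ferrocenium (0.40 vs. SHE) or ferroin.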

[4] = cited from earlier work; remark: listed apart in the source
Cu [5] = type: binding; settings: for pCu = −log [Cu(I)aq]: 10 μM ligand and 1 μM Cu(I), pH 7.0, I = 0.1; for logβ2’ (apparent, 2:1 Cu(I) complex): pH 7.0 (0.1 M KClO4); for logβ2 of the 2:1 Cu(I) complex: recommended cumulative average, aqueous solution 25°C
[6] = 1:1 Cu(II) complex, Damu et al.; cited from earlier work
Cu [7] = type: binding; settings: 1:1 Cu(II) complex, aqueous solution, 25°C, I = 0.1
[8] = Aqueous solubility of neutral ligand; type: physicochemical
[9] = spectrophotometric competition titration with MCL-1

In the case of `Cc1cc(-c2ccc(S(=O)(=O)O)cc2)c2ccc3c(-c4ccc(S(=O)(=O)O)cc4)cc(C)nc3c2n1` [BCS, bathocuproine disulfonate], the protonation constant ([1]; previously reported) is listed as 5.7, the logKH1 [2] is listed as 5.70(2) and the “E^f vs. SHE (half-wave potential)” value [3] is listed as 0.626 V and 0.626(1) V. The “logβ2 Cu(I)” value ([4]; previously reported) was 19.9, the “pCu = −log [Cu(I)aq]” value (Cu [5]) was 16.6 and the “logβ2 Cu(I)” value (Cu [5]; from half-wave potential and Cu(II) logβ2 via Equation (1)) was 20.81±0.08. For the same molecule, the “logβ2’ (apparent, 2:1 Cu(I) complex)” value (Cu [5]) was 20.8 ^e, the “logβ2 of the 2:1 Cu(I) complex” value (Cu [5]) was 20.81(2) ^d and the “logβ2 Cu(I)” value (Cu [5]; [9]) was 20.80±0.03.

For `CCSCCN(CCSCC)CCSCC` [TEMEA], the protonation constant ([1]; aqueous solution) is listed as 8.32 and the protonation constant ([1]; extrapolated from data acquired in 80% water-methanol) is listed as 7.1.

In the case of `OCCN(CCO)Cc1ccccn1` [DHEAMP, N,N-bis(2-hydroxyethyl)-N-(2-pyridylmethyl)amine], the protonation constant ([1]; lit.) is listed as 6.92±0.01, the “logKCu(II)L” value [6] is listed as 9.2±0.1 and the “log KCu(II)L” value (Cu [7]) is listed as 9.21±0.02.

For `CC#N` [acetonitrile], the “logβ1 Cu(I)” value ([4]; kinetic method) is listed as 2.63, the “logβ2 Cu(I)” value ([4]; kinetic method) is listed as 4.02 and the “logβ3 Cu(I)” value ([4]; kinetic method) is listed as 4.29.

In the case of `C1CSCCCSCCCSCCCSC1` [[16]aneS4], the “logKCu(I)L” value [4] is listed as 12.0.

In the case of `O=C(O)c1cc(-c2cc(C(=O)O)c3ccccc3n2)nc2ccccc12` [BCA, 2,2′-bicinchoninic acid], the protonation constant ([1]; 0.2 M ionic strength) is listed as 3.74±0.04, the “solubility in aqueous solution” value [8] is listed as “not soluble at millimolar concentrations” and the logKH1 [2] is listed as 3.80(2). The “pCu = −log [Cu(I)aq]” value (Cu [5]) was 13.5, the “logβ2 Cu(I)” value (Cu [5]; competition titration with PEMEA) was 17.63±0.05 and the “logβ2’ (apparent, 2:1 Cu(I) complex)” value (Cu [5]) was 17.7 ^e. The “logβ2 of the 2:1 Cu(I) complex” value (Cu [5]) was 17.66(3) ^d and the “logβ2 Cu(I)” value (Cu [5]; [9]) was 17.67±0.03.

For `CSCCN(CCSC)CCSC` [TMMEA, tris(2-methylthioethyl)amine], the protonation constant ([1]; aqueous solution) is given as 8.36.
